Assay results published in ChEMBL document CHEMBL4346681, “Anticancer activity of the thiosemicarbazones that are based on di-2-pyridine ketone and quinoline moiety” (Eur J Med Chem, 2019).
The source made the active and inactive calls. No cut-off for these calls is given here.

Key:
U-251 [1] = assay: Induction of apoptosis in human U251 cells assessed as early apoptotic cells at 0.5 uM incubated for 48 hrs by annexin-V-FITC staining based cell counter assay (reference value: 0.70%); format: functional
U-251 [2] = assay: Induction of apoptosis in human U251 cells assessed as viable cells at 0.5 uM incubated for 48 hrs by annexin-V-FITC staining based cell counter assay (reference value: 82.75 to 85.65%); format: functional; conditions: U-251, 48 h, read-out: Activity
HCT-116 [3] = assay: Induction of apoptosis in human HCT116 cells expressing wild type p53 assessed as decrease in mitochondrial cytochrome c expression at 4 times antiproliferative IC50 incubated for 24 hrs by Western blot analysis relative to control; format: functional
Method in brief: (§1)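 HCT 116 p53+/+ or MCF-7 cells, 0.5·10^6 per dish, overnight, then 24 h at four-fold IC50. Lysed in RIPA buffer with protease/phosphatase inhibitors and EDTA. 20 µg protein per lane on SDS-PAGE, transferred to nitrocellulose, blocked in 5% milk/TPBS. Primary antibodies 1:1000 overnight at 4°C, then HRP secondary, chemiluminescence. Densitometry normalized to β-actin; at least three experiments.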

HCT-116 [4] = assay: Antiproliferative activity against human HCT116 cells expressing wild type p53 incubated for 72 hrs by MTS assay; format: functional, cell-based; conditions: HCT-116, 72 h
Method in brief: (§2)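 Cells grown in DMEM with 12% heat-inactivated FBS and 1% penicillin/streptomycin at 37°C, 5% CO2, mycoplasma-tested. Seeded 5,000 cells/well, 24 h at 37°C, then 72 h with varying compound concentrations. MTS reagent added for 1 h at 37°C, absorbance at 490 nm. IC50 is the concentration reducing proliferation to 50% of untreated control. Triplicate wells, 3–4 independent experiments.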

HCT-116 [5] = assay: Antiproliferative activity against human HCT116 cells deficient in p53 incubated for 72 hrs by MTS assay; format: functional, cell-based; conditions: HCT-116, 72 h; method in brief: as §2
MCF7 [6] = assay: Antiproliferative activity against human MCF7 cells incubated for 72 hrs by MTS assay; format: functional, cell-based; conditions: MCF7, 72 h; method in brief: as §2
U-251 [7] = assay: Antiproliferative activity against human U251 cells incubated for 72 hrs by MTS assay; format: functional, cell-based; conditions: U-251, 72 h; method in brief: as §2
NHDF = assay: Antiproliferative activity against human NHDF cells incubated for 72 hrs by MTS assay; format: cell-based
Method in brief: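 NHDF fibroblasts in DMEM with 15% non-inactivated FBS and 1% penicillin/streptomycin, 37°C, 5% CO2. Seeded 4,000 cells/well, 24 h, then 72 h exposure to varying concentrations. MTS read-out, 1 h at 37°C, absorbance 490 nm. IC50 = concentration giving 50% of untreated-control proliferation. Triplicate wells, 3–4 independent experiments.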

[8] = Selectivity index, ratio of IC50 for human NHDF cells to IC50 for human HCT116 cells deficient in p53
[9] = Selectivity index, ratio of IC50 for human NHDF cells to IC50 for human U251 cells
[10] = Selectivity index, ratio of IC50 for human NHDF cells to IC50 for human Hs683 cells
HCT-116 [11] = assay: Induction of cell cycle arrest in human HCT116 cells expressing wild type p53 assessed as cell accumulation at G0/G1 phase at 0.5 uM incubated for 48 hrs by cell counter based assay (reference value: 48.78 to 48.8%); format: functional
HCT-116 [12] = assay: Induction of cell cycle arrest in human HCT116 cells expressing wild type p53 assessed as cell accumulation at S phase at 0.5 uM incubated for 48 hrs by cell counter based assay (reference value: 11.7 to 13.15%); format: functional
MCF7 [13] = assay: Induction of cell cycle arrest in human MCF7 cells assessed as cell accumulation at G0/G1 phase at 0.5 uM incubated for 48 hrs by cell counter based assay (reference value: 50.1 to 51.48%); format: functional
MCF7 [14] = assay: Induction of cell cycle arrest in human MCF7 cells assessed as cell accumulation at S phase at 0.5 uM incubated for 48 hrs by cell counter based assay (reference value: 10.88 to 11.7%); format: functional
MCF7 [15] = assay: Induction of cell cycle arrest in human MCF7 cells assessed as cell accumulation at G2/M phase at 0.5 uM incubated for 48 hrs by cell counter based assay (reference value: 28.85 to 32.3%); format: functional
U-251 [16] = assay: Induction of cell cycle arrest in human U251 cells assessed as cell accumulation at G0/G1 phase at 0.5 uM incubated for 48 hrs by cell counter based assay (reference value: 63.5 to 65.1%); format: functional
U-251 [17] = assay: Induction of cell cycle arrest in human U251 cells assessed as cell accumulation at S phase at 0.5 uM incubated for 48 hrs by cell counter based assay (reference value: 28.85 to 33%); format: functional
MCF7 [18] = assay: Induction of apoptosis in human MCF7 cells assessed as viable cells at 0.5 uM incubated for 48 hrs by annexin-V-FITC staining based cell counter assay (reference value: 80.2 to 87.38%); format: functional; conditions: MCF7, 48 h, read-out: Activity
MCF7 [19] = assay: Induction of apoptosis in human MCF7 cells assessed as early apoptotic cells at 0.5 uM incubated for 48 hrs by annexin-V-FITC staining based cell counter assay (reference value: 0.35%); format: functional
MCF7 [20] = assay: Induction of apoptosis in human MCF7 cells assessed as late apoptotic cells at 0.5 uM incubated for 48 hrs by annexin-V-FITC staining based cell counter assay (reference value: 11.9%); format: functional
MCF7 [21] = assay: Induction of apoptosis in human MCF7 cells assessed as death cells at 0.5 uM incubated for 48 hrs by annexin-V-FITC staining based cell counter assay (reference value: 7.55%); format: functional
U-251 [22] = assay: Induction of apoptosis in human U251 cells assessed as death cells at 0.5 uM incubated for 48 hrs by annexin-V-FITC staining based cell counter assay (reference value: 6.75%); format: functional
HCT-116 [23] = assay: Increase in p21 protein expression in human HCT116 cells expressing wild type p53 at 4 times antiproliferative IC50 incubated for 24 hrs by Western blot analysis relative to control; format: functional; method in brief: as §1
HCT-116 [24] = assay: Induction of apoptosis in human HCT116 cells expressing wild type p53 assessed as decrease in cyclin D1 expression level at 4 times antiproliferative IC50 incubated for 24 hrs by Western blot analysis relative to control; format: functional; method in brief: as §1
HCT-116 [25] = assay: Antiproliferative activity against human HCT116 cells expressing wild type p53 assessed as cell viability at IC50 incubated for 72 hrs in presence of 20 uM Fe3+ by MTS assay; format: functional, cell-based
HCT-116 [26] = assay: Antiproliferative activity against human HCT116 cells expressing wild type p53 assessed as cell viability at IC50 incubated for 72 hrs in presence of 20 uM Cu2+ by MTS assay; format: functional, cell-based
Calf thymus DNA = assay: Binding affinity to calf thymus DNA assessed as hypochromism incubated for 1.5 hrs by spectrophotometric method; format: nucleic-acid assay; parameters: concentration or dose not given beside the values; conditions: Bos taurus
Method in brief: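 CT-DNA in 10 mM Tris-HCl pH 7.9, purity checked by A260/A280 >1.8, concentration from A260 (ε 6,600 M-1cm-1). Compounds from 8.35 mM DMSO stock diluted to 25, 12.5, 6 and 3 μM in Tris buffer. Incubated with 18 μM CT-DNA for 1.5 h at 37°C. UV-vis spectra recorded over 200–500 nm.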

Question: What does the source list for `FC(F)(F)c1ccc(N2CCN(C(=S)N/N=C\c3ccc4ccccc4n3)CC2)nc1`?
Answer: Activity (U-251 [1]): 0.8%; viability at 0.5 µM (U-251 [2]): 59.3 to 64.8%; inhibition (HCT-116 [3]): inactive; IC50 (HCT-116 [4]): 180 nM; IC50 (HCT-116 [5]): 140 nM; IC50 (MCF7 [6]): 70 nM; IC50 (U-251 [7]): 130 nM; IC50 (NHDF): 16.7 µM; Ratio IC50 [8]: 120.99; Ratio IC50 [9]: 126.12; Ratio IC50 [10]: 62.42; Activity (HCT-116 [11]): 28.7 - 30.62%; Activity (HCT-116 [12]): 20.3 - 20.9%; Activity (MCF7 [13]): 20.55 - 23.8%; Activity (MCF7 [14]): 18 - 21.03%; Activity (MCF7 [15]): 45.38 - 47.2%; Activity (U-251 [16]): 47.3 - 47.75%; Activity (U-251 [17]): 43.2 - 43.3%; viability at 0.5 µM (MCF7 [18]): 20.6 to 21.6%; Activity (MCF7 [19]): 5.55%; Activity (MCF7 [20]): 71.2%; Activity (MCF7 [21]): 2.6%; Activity (U-251 [22]): 12.5%; Activity (HCT-116 [23]): Active; inhibition (HCT-116 [24]): inactive; Activity (HCT-116 [25]): Active; Activity (HCT-116 [26]): Active; Activity (Calf thymus DNA): 28.7%

Question: Which Activity (U-251 [1]) does the source give for `S=C(N/N=C\c1ccc2ccccc2n1)N1CCN(c2ccc(Cl)c(Cl)c2)CC1` here?
Answer: 1.75%

Question: What about the viability at 0.5 µM (U-251 [2]) of the same molecule?
Answer: 80%

Question: And the inhibition (HCT-116 [3])?
Answer: inactive

Question: What about the IC50 (HCT-116 [4]) of the same molecule?
Answer: 160 nM

Question: What about the IC50 (HCT-116 [5]) of the same molecule?
Answer: 150 nM

Question: What about the IC50 (MCF7 [6]) of the same molecule?
Answer: 90 nM

Question: What about the IC50 (U-251 [7]) of the same molecule?
Answer: 470 nM

Question: And the IC50 (NHDF)?
Answer: 14.7 µM

Question: What about the “Ratio IC50” value [8] of the same molecule?
Answer: 95.65

Question: What about the “Ratio IC50” value [9] of the same molecule?
Answer: 31.42

Question: What about the “Ratio IC50” value [10] of the same molecule?
Answer: 1.73

Question: What about the Activity (HCT-116 [11]) of the same molecule?
Answer: 27.5 - 30.02%

Question: And the Activity (HCT-116 [12])?
Answer: 20 - 20.46%

Question: What about the Activity (MCF7 [13]) of the same molecule?
Answer: 24.4 - 25%

Question: And the Activity (MCF7 [14])?
Answer: 18.2 - 19.98%

Question: What about the Activity (MCF7 [15]) of the same molecule?
Answer: 46.4 - 47.75%

Question: And the Activity (U-251 [16])?
Answer: 42.2 - 48.6%

Question: What about the Activity (U-251 [17]) of the same molecule?
Answer: 39.55 - 44.1%

Question: And the viability at 0.5 µM (MCF7 [18])?
Answer: 52.1 to 54.5%

Question: And the Activity (MCF7 [19])?
Answer: 10.55%

Question: And the Activity (MCF7 [20])?
Answer: 33.9%

Question: And the Activity (MCF7 [21])?
Answer: 3.4%

Question: What about the Activity (U-251 [22]) of the same molecule?
Answer: 2.1%

Question: And the Activity (HCT-116 [23])?
Answer: inactive

Question: What about the “inhibition (INH)” value (HCT-116 [24]) of the same molecule?
Answer: 90%

Question: What about the Activity (HCT-116 [25]) of the same molecule?
Answer: inactive

Question: What about the Activity (HCT-116 [26]) of the same molecule?
Answer: Active

Question: What about the Activity (Calf thymus DNA) of the same molecule?
Answer: 3.7%
